pIC50: −log10 of the molar value.
How the values were obtained:
Format in all cases: functional
Homo sapiens [1] = species on record: Homo sapiens; assay: Compound concentration that cause 50% inhibition of human platelet aggregation by COL/EPI cartridges
Procedure, shortened: (§1)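 Human whole blood drawn by forearm venipuncture into 3.8% (0.129 M) buffered sodium citrate (1:9 anticoagulant:blood). Aliquots incubated with compound (in 0.1 N NaOH/water 1:10; final 1–5 mM) 37 °C, 30 min, then loaded into PFA-100 cartridge (collagen/epinephrine or collagen/ADP). Closure time read in seconds; % inhibition calculated against vehicle-treated control blood.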

Homo sapiens [2] = species on record: Homo sapiens; assay: Compound was evaluated for the inhibitory activity against human platelet aggregation by COL/ADP cartridges at a concentration of 4 x 10 e-3 M; conditions: for inhibition at 4000 µM: Homo sapiens; procedure, shortened: as §1
Homo sapiens [3] = species on record: Homo sapiens; assay: Compound was evaluated for the inhibitory activity against human platelet aggregation by COL/ADP cartridges at a concentration of 1 x 10 e-3 M; procedure, shortened: as §1
Homo sapiens [4] = species on record: Homo sapiens; assay: Compound was evaluated for the inhibitory activity against human platelet aggregation by COL/ADP cartridges at a concentration of 5 x 10 e-3 M; conditions: for inhibition at 5000 µM: Homo sapiens; procedure, shortened: as §1
Homo sapiens [5] = species on record: Homo sapiens; assay: Compound was evaluated for the inhibitory activity against human platelet aggregation by COL/ADP cartridges at a concentration of 2 x 10 e-3 M; procedure, shortened: as §1
Homo sapiens [6] = species on record: Homo sapiens; assay: Compound was evaluated for the inhibitory activity against human platelet aggregation by COL/ADP cartridges at a concentration of 3 x 10 e-3 M; conditions: for inhibition at 3000 µM: Homo sapiens; procedure, shortened: as §1

| Compound | pIC50 (Homo sapiens [1]; Homo sapiens) | pIC50 (Homo sapiens [1]) | Inhibition (Homo sapiens [2]) | inhibition at 1000 µM (Homo sapiens [3]) | Inhibition (Homo sapiens [4]) | inhibition at 2000 µM (Homo sapiens [5]) | Inhibition (Homo sapiens [6]) | inhibition at 4000 µM (Homo sapiens [2]) | inhibition at 5000 µM (Homo sapiens [4]) | inhibition at 3000 µM (Homo sapiens [6]) |
| --- | --- | --- | --- | --- | --- | --- | --- | --- | --- | --- |
| CCC(CCCOc1cc(C)ccc1C)C(=O)O (stereo in doubt; 5b) | 2.62 | – | 5.51% | 0% | 2.57% | 0% | 3.3% | – | – | – |
| CC(=O)Oc1ccccc1C(=O)O [ASPIRIN] | 4.30 | – | – | 0% | – | 0% | – | 6.76% | 17.1% | 0% |
| Cc1ccc(C)c(OCCCC(C)(C)C(=O)O)c1 [GEMFIBROZIL] | 2.57 | – | – | 0% | – | 2.5% | – | 100% | 100% | 17% |
| CCC(CCCOc1cc(C)ccc1C)C(=O)O (single isomer, unassigned; (+)) | – | 2.39 | 0% | – | 100% | – | 0% | – | – | – |
| Cc1ccc(C)c(OCCCC(C)C(=O)O)c1 (single isomer, unassigned; (+)) | 2.51 | – | 0% | 0% | 5.36% | 0% | 0.97% | – | – | – |

Second part, led by results:

| pIC50 (Homo sapiens [1]; Homo sapiens) | pIC50 (Homo sapiens [1]) | Compound | Inhibition (Homo sapiens [2]) | inhibition at 1000 µM (Homo sapiens [3]) | Inhibition (Homo sapiens [4]) | inhibition at 2000 µM (Homo sapiens [5]) | Inhibition (Homo sapiens [6]) | inhibition at 4000 µM (Homo sapiens [2]) | inhibition at 5000 µM (Homo sapiens [4]) | inhibition at 3000 µM (Homo sapiens [6]) |
| --- | --- | --- | --- | --- | --- | --- | --- | --- | --- | --- |
| – | 2.61 | Cc1ccc(C)c(OCCCC(C)C(=O)O)c1 (stereo in doubt; 5a) | 4.39% | – | 24.39% | – | 0.49% | – | – | – |
| – | 2.58 | Cc1ccc(C)c(OCCCC(C)C(=O)O)c1 (single isomer, unassigned; (-)) | – | – | 100% | – | 0% | – | – | – |
